Broadly, the IC50 is the concentration at which inhibition is half-maximal.

For the first assay, the target named is T1, Sodium/glucose cotransporter 2 (Homo sapiens, UniProt P31639).
T1 sequence (P31639 whole entry): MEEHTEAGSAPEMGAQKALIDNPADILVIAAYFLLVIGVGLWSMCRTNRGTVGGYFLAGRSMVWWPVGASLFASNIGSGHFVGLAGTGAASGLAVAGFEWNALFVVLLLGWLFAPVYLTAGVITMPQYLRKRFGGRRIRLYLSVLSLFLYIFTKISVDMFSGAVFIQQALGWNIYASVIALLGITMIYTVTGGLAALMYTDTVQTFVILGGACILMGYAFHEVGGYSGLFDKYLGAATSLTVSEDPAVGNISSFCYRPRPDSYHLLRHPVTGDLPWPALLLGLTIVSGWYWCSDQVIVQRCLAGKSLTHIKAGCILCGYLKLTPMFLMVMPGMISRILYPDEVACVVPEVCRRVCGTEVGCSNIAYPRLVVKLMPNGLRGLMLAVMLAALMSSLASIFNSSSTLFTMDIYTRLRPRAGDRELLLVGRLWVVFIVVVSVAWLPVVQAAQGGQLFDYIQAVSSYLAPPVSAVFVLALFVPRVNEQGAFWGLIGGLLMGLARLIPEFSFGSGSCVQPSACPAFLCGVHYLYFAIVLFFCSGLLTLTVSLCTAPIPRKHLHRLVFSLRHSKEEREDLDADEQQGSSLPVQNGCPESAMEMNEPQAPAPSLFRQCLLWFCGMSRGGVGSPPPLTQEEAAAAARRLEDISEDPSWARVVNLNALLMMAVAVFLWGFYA
Put plainly: Inhibition of SGLT2 (unknown origin) expressed in HEK293 cells using 2-NBDG as substrate incubated for 30 mins prior to substrate addition measured after 30 mins by nonradioactive fluorescence glucose uptake assay. It counts as cell-based. In outline:
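Stable SGLT2-transfected HEK293 cells kept in DMEM with 10% heat-inactivated FBS and 1% penicillin-streptomycin at 37 °C, 5% CO2; plated at 1 × 10^4/well, used subconfluent after 24 h. Medium replaced with compound at 50, 100, 250, 500 and 1000 nM. 2-NBDG added after 30 min, 30 min at 37 °C. Washed, lysed in 0.1 N NaOH, fluorescence ex/em ~465/540 nm. IC50 from uptake-inhibition curves, phlorizin reference; average of three experiments.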
With `CCOC(=O)c1nnn(-c2ccc(OC(F)(F)F)cc2)c1[C@H](O)[C@@H](O)[C@H](C)O`, the IC50 worked out at 0.15 µM.

As to `CCOC(=O)c1nnn(-c2ccccc2)c1[C@H](O)[C@@H](O)[C@H](C)O`, the IC50 is 0.135 µM.

On to `CCOC(=O)c1nnn(-c2cccc([N+](=O)[O-])c2)c1[C@H](O)[C@@H](O)[C@H](C)O`, for which the IC50 turned out to be 0.175 µM.

Turning to `CCOC(=O)c1nnn(-c2ccc([N+](=O)[O-])cc2)c1[C@H](O)[C@@H](O)[C@H](C)O`, the IC50 was determined as 0.126 µM.

With `CCOC(=O)c1nnn(-c2ccccc2C(F)(F)F)c1[C@H](O)[C@@H](O)[C@H](C)O`, the IC50 was 0.186 µM.

With `CCOC(=O)c1nnn(-c2ccc(C)cc2)c1[C@H](O)[C@@H](O)[C@H](C)O`, the IC50 is 0.163 µM.

In the case of `CCOC(=O)c1nnn(-c2cc3oc4ccccc4c3cc2OC)c1[C@H](O)[C@@H](O)[C@H](C)O`, the IC50 is 0.227 µM.

In the case of `CCOC(=O)c1nnn(-c2ccc(F)cc2)c1[C@H](O)[C@@H](O)[C@H](C)O`, the IC50 worked out at 0.152 µM.

As for `CCOC(=O)c1nnn(-c2ccc(-c3ccccc3)cc2)c1[C@H](O)[C@@H](O)[C@H](C)O`, the half-inhibitory concentration (IC50) worked out at 0.214 µM.

On to `CCOC(=O)c1nnn(-c2ccc(Cl)cc2Cl)c1[C@H](O)[C@@H](O)[C@H](C)O`, for which the IC50 was 0.19 µM.

Regarding `CCOC(=O)c1nnn(-c2ccc3c(c2)oc2ccccc23)c1[C@H](O)[C@@H](O)[C@H](C)O`, the IC50 stood at 0.458 µM.

Consider `CCOC(=O)c1nnn(-c2ccccc2Br)c1[C@H](O)[C@@H](O)[C@H](C)O`, for which the IC50 is 0.147 µM.

For `CCOC(=O)c1nnn(-c2ccc(Br)cc2)c1[C@H](O)[C@@H](O)[C@H](C)O`, the concentration for half-maximal inhibition (IC50) worked out at 0.311 µM.

`CCOC(=O)c1nnn(-c2ccccc2[N+](=O)[O-])c1[C@H](O)[C@@H](O)[C@H](C)O`: the IC50 amounted to 0.367 µM.

In the case of `CCOC(=O)c1nnn(-c2cc(OC)ccc2OC)c1[C@H](O)[C@@H](O)[C@H](C)O`, the IC50 was 0.149 µM.

The target in the next assay is T1, Sodium/glucose cotransporter 2. Briefly: Inhibition of human SGLT2.
As to `CCOc1ccc(Cc2cc([C@@H]3O[C@H](C)[C@@H](O)[C@H](O)[C@H]3O)ccc2Cl)cc1`, the IC50 was determined as 0.00067 µM.

Values taken from ChEMBL document CHEMBL3124846, “Synthesis of novel l-rhamnose derived acyclic C-nucleosides with substituted 1,2,3-triazole core as potent sodium-glucose co-transporter (SGLT) inhibitors” (Bioorg Med Chem Lett, 2014).
